Results published in ChEMBL document CHEMBL1154114, “7-((4-Substituted)piperazin-1-yl) derivatives of ciprofloxacin: synthesis and in vitro biological evaluation as potential antitumor agents” (Bioorg Med Chem, 2009).

tested on: SK-MEL; test: Inhibition of human SK-MEL cell proliferation by MTT assay; assay type: functional, cell-based; details: not given

For CCn1cc(C(=O)O)c(=O)c2cc(F)c(N3CCNCC3)cc21 [NORFLOXACIN], the IC50 was 194 µM.

tested on: Drosophila melanogaster; test: Inhibition of Drosophila melanogaster DNA topoisomerase 2-mediated pBR322 DNA relaxation by agarose gel electrophoresis; details: not given

Compared with O=C(O)c1cn(C2CC2)c2c(F)c(-c3ccc(O)cc3)c(F)cc2c1=O, O=C(O)c1cn(C2CC2)c2cc(-c3ccc(O)cc3)c(F)cc2c1=O is 2.2-fold higher in Activity: 60 µM for the first, 130 µM for the second.

tested on: NCI-H460; test: Inhibition of human NCI-H460 cell proliferation by sulphorodhamine B assay; assay type: functional, cell-based; details: not given

Compared with C[C@H]1COc2c(N3CCN(C)CC3)c(F)cc3c(=O)c(C(=O)O)cn1c23 [LEVOFLOXACIN], CCn1cc(C(=O)O)c(=O)c2cc(F)c(N3CCNCC3)cc21 [NORFLOXACIN] is 1.8-fold lower in IC50: 152 µM for the first, 86 µM for the second. The second is the more potent here.

tested on: MCF7; test: Inhibition of human MCF7 cell proliferation by MTT assay; assay type: functional, cell-based; details: not given

With CCn1cc(C(=O)O)c(=O)c2cc(F)c(N3CCNCC3)cc21 [NORFLOXACIN] the IC50 was 238 µM.

tested on: not listed separately; test: Stability in phosphate buffer of pH 7.4 after 6 days; assay type: physicochemical; details: read-out: Stability
How it was run: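 Compound dissolved at 1 mM in DMSO, diluted with phosphate buffer pH 7.4 to 1 mL, incubated sealed at 37 °C for 6 days. A t0 aliquot was held at 4 °C. HPLC with 280 nm detection and duplicate injections, with expected degradation products as references. Stability is taken as compound peak area over (compound + degradation product) peak area.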

For CCCCCCCCCCCCCCCC(=O)N1CCN(c2cc3c(cc2F)c(=O)c(C(=O)O)cn3C2CC2)CC1, the remaining at 144 h was 100%.

tested on: CHO; test: Inhibition of verapamil-resistant CHO cell proliferation by colony-forming assay; assay type: cell-based; details: Cricetulus griseus

First: O=C(O)c1cn(C2CC2)c2c(F)c(-c3ccc(O)cc3)c(F)cc2c1=O
Second: O=C(O)c1cn(C2CC2)c2cc(-c3ccc(O)cc3)c(F)cc2c1=O
The IC50 of the first is 3.3-fold lower: 12 µM for the first, 40 µM for the second. The first is the more potent here.

tested on: A-431; test: Inhibition of human A431 cell proliferation by MTT assay; assay type: functional, cell-based; details: not given

CCn1cc(C(=O)O)c(=O)c2cc(F)c(N3CCNCC3)cc21 [NORFLOXACIN] gave an IC50 of 70 µM.

tested on: CHO; test: Inhibition of CHO cell proliferation by colony-forming assay; assay type: cell-based; details: Cricetulus griseus

First: O=C(O)c1cn(C2CC2)c2c(F)c(-c3ccc(O)cc3)c(F)cc2c1=O
Second: O=C(O)c1cn(C2CC2)c2cc(-c3ccc(O)cc3)c(F)cc2c1=O
The IC50 of the first is 2.2-fold lower: 9 µM for the first, 20 µM for the second. The first is the more potent here.

tested on: EJ; test: Inhibition of human EJ cell proliferation by MTT assay; assay type: functional, cell-based; details: not given

With CCn1cc(C(=O)O)c(=O)c2cc(F)c(N3CCNCC3)cc21 [NORFLOXACIN] the IC50 was 210 µM.

tested on: not listed separately; test: Inhibition of mouse NIH/3T3 cell proliferation by MTT assay; assay type: cell-based; details: NIH3T3

First: CCn1cc(C(=O)O)c(=O)c2cc(F)c(N3CCNC(C)C3)c(F)c21 (stereo not given) [LOMEFLOXACIN]
Second: CCn1cc(C(=O)O)c(=O)c2cc(F)c(N3CCNCC3)cc21 [NORFLOXACIN]
The IC50 of the first is lower: 483 µM for the first, greater than 1000 µM for the second.

In the case of C[C@@H]1CN(c2c(F)c(N)c3c(=O)c(C(=O)O)cn(C4CC4)c3c2F)C[C@H](C)N1 [SPARFLOXACIN], the IC50 is reported as 122 µM.

tested on: HeLa; test: Inhibition of human HeLa cell proliferation; assay type: functional, cell-based; details: not given

CCn1cc(C(=O)O)c(=O)c2cc(F)c(N3CCNC(C)C3)c(F)c21 (stereo not given) [LOMEFLOXACIN] and COc1c(N2CCNC(C)C2)c(F)cc2c(=O)c(C(=O)O)cn(C3CC3)c12 (stereo not given) [GATIFLOXACIN] are within 1.5-fold of each other in IC50: 410 µM for the first, 400 µM for the second.

First: CCn1cc(C(=O)O)c(=O)c2cc(F)c(N3CCNCC3)cc21 [NORFLOXACIN]
Second: NC1CCN(c2nc3c(cc2F)c(=O)c(C(=O)O)cn3-c2ccc(F)cc2F)C1 (stereo not given) [TOSUFLOXACIN]
The IC50 of the first is 12-fold higher: 390 µM for the first, 32 µM for the second.

C[C@@H]1CN(c2c(F)c(N)c3c(=O)c(C(=O)O)cn(C4CC4)c3c2F)C[C@H](C)N1 [SPARFLOXACIN] gave an IC50 of 265 µM.

tested on: SW480; test: Inhibition of human SW480 cell proliferation by MTT assay; assay type: functional, cell-based; details: not given

Molecule CCn1cc(C(=O)O)c(=O)c2cc(F)c(N3CCNCC3)cc21 [NORFLOXACIN] has an IC50 of 168 µM.

tested on: MC3T3-E1; test: Inhibition of mouse MC3T3-E1 cell proliferation after 48 to 72 hrs; assay type: functional, cell-based; details: not given

First: N[C@@H]1[C@H]2CN(c3nc4c(cc3F)c(=O)c(C(=O)O)cn4-c3ccc(F)cc3F)C[C@@H]12 [TROVAFLOXACIN]
Second: C[C@H]1COc2c(N3CCN(C)CC3)c(F)cc3c(=O)c(C(=O)O)cn1c23 [LEVOFLOXACIN]
The IC50 of the first is lower: less than 1.2 µM for the first, 220 µM for the second. The first is the more potent here.

tested on: KB; test: Inhibition of human KB cell proliferation by MTT assay; assay type: functional, cell-based; details: not given

Molecule CCn1cc(C(=O)O)c(=O)c2cc(F)c(N3CCNCC3)cc21 [NORFLOXACIN] has an IC50 of 150 µM.
